Measured values taken from ChEMBL document CHEMBL1141317, “Pavietin, a coumarin from Aesculus pavia with antifungal activity” (2007).

Assays:
Fulvia fulva [1] = assay: Antifungal activity against Cladosporium fulvum assessed as mycelial growth at 200 umol/L […] relative to control; type: functional
Procedure, shortened: (§1)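 Agar-incorporation assay rather than disk. Compound in a few drops of DMSO, ultrafiltered and added to autoclaved, still-molten PDA at 50, 100 or 200 μmol L⁻¹. 1 cm mycelial plugs inoculated, 40 dishes per treatment per species. Grown 3 days at 22 °C in darkness. Mycelial growth expressed as % of DMSO-only controls (100%). Student–Neumann–Keuls test, p = 0.05.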

Globisporangium ultimum [2] = assay: Antifungal activity against Pythium ultimum assessed as mycelial growth at 0.15 mg/disk by filter disk method relative to control; type: functional
Procedure, shortened: (§2)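 Compound dissolved in a few drops of absolute EtOH and loaded onto 5 mm paper disks at 0.15, 1.5 or 15 mg per disk. Disks placed on PDA in 12 cm Petri dishes, 30 dishes per treatment per species. Inhibition zones measured in mm after 3 days at 27 °C. EtOH-only disk as control. Growth given as % of control (100%). Student–Neumann–Keuls test, p = 0.05.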

Polyporus [3] = assay: Antifungal activity against Polyporus marginatus assessed as mycelial growth at 50 umol/L by filter disk method relative to control; type: functional; conditions: in the assay text read “by incorporation into growth medium” for “by filter disk method”; procedure, shortened: as §1
Globisporangium ultimum [4] = assay: Antifungal activity against Pythium ultimum assessed as mycelial growth at 15 mg/disk by filter disk method relative to control; type: functional; procedure, shortened: as §2
[5] = Antifungal activity against Polyporus marginatus assessed as mycelial growth at 200 umol/L by filter disk method relative to control; type: functional; conditions: in the assay text read “by incorporation into growth medium” for “by filter disk method”; procedure, shortened: as §1
Aspergillus niger [6] = assay: Antifungal activity against Aspergillus niger assessed as mycelial growth at 50 umol/L by filter disk method relative to control; type: functional; conditions: in the assay text read “by incorporation into growth medium” for “by filter disk method”; procedure, shortened: as §1
Botrytis [7] = assay: Antifungal activity against Botrytis cinerea assessed as mycelial growth at 200 umol/L by filter disk method relative to control; type: functional; conditions: in the assay text read “by incorporation into PDA growth medium” for “by filter disk method”; procedure, shortened: as §1
Alternaria alternata [8] = assay: Antifungal activity against Alternaria alternata assessed as mycelial growth at 200 umol/L by filter disk method relative to control; type: functional; conditions: in the assay text read “by incorporation into growth medium” for “by filter disk method”; procedure, shortened: as §1
Guignardia aesculi [9] = assay: Antifungal activity against Guignardia aesculi assessed as mycelial growth at 50 umol/L by […] relative to control; type: functional; procedure, shortened: as §1
Fusarium basilici [10] = assay: Antifungal activity against Fusarium basilici assessed as mycelial growth at 15 mg/disk by filter disk method relative to control
Guignardia aesculi [11] = assay: Antifungal activity against Guignardia aesculi assessed as mycelial growth at 0.15 mg/disk by filter disk method relative to control; type: functional; procedure, shortened: as §2
Trichoderma viride [12] = assay: Antifungal activity against Trichoderma viride assessed as mycelial growth at 200 umol/L by filter disk method relative to control; type: functional; conditions: in the assay text read “by incorporation into growth medium” for “by filter disk method”; procedure, shortened: as §1
[13] = Antifungal activity against Rhizopus stolonifer assessed as mycelial growth at 100 umol/L […] relative to control; type: functional; procedure, shortened: as §1
Fulvia fulva [14] = assay: Antifungal activity against Cladosporium fulvum assessed as mycelial growth at 50 umol/L by filter disk method relative to control; type: functional; conditions: in the assay text read “by incorporation into PDA growth medium” for “by filter disk method”; procedure, shortened: as §1
Trichoderma viride [15] = assay: Antifungal activity against Trichoderma viride assessed as mycelial growth at 50 umol/L by filter disk method relative to control; type: functional; conditions: in the assay text read “by incorporation into growth medium” for “by filter disk method”; procedure, shortened: as §1
Fusarium basilici [16] = assay: Antifungal activity against Fusarium basilici assessed as mycelial growth at 1.5 mg/disk by filter disk method relative to control
Polyporus [17] = assay: Antifungal activity against Polyporus marginatus assessed as mycelial growth at 100 umol/L by filter disk method relative to control; type: functional; conditions: in the assay text read “by incorporation into growth medium” for “by filter disk method”; procedure, shortened: as §1
Fulvia fulva [18] = assay: Antifungal activity against Cladosporium fulvum assessed as mycelial growth at 100 umol/L by filter disk method relative to control; type: functional; conditions: in the assay text read “by incorporation into PDA growth medium” for “by filter disk method”; procedure, shortened: as §1
Alternaria dianthi [19] = assay: Antifungal activity against Alternaria dianthi assessed as mycelial growth at 50 umol/L by filter disk method relative to control; type: functional; conditions: in the assay text read “by incorporation into growth medium” for “by filter disk method”; procedure, shortened: as §1
Botrytis [20] = assay: Antifungal activity against Botrytis cinerea assessed as mycelial growth at 100 umol/L by filter disk method relative to control; type: functional; conditions: in the assay text read “by incorporation into PDA growth medium” for “by filter disk method”; procedure, shortened: as §1
Aspergillus niger [21] = assay: Antifungal activity against Aspergillus niger assessed as mycelial growth at 100 umol/L by filter disk method relative to control; type: functional; conditions: in the assay text read “by incorporation into growth medium” for “by filter disk method”; procedure, shortened: as §1
Penicillium expansum [22] = assay: Antifungal activity against Penicillium expansum assessed as mycelial growth at 50 umol/L […] relative to control; type: functional; procedure, shortened: as §1
Alternaria alternata [23] = assay: Antifungal activity against Alternaria alternata assessed as mycelial growth at 50 umol/L by filter disk method relative to control; type: functional; conditions: in the assay text read “by incorporation into growth medium” for “by filter disk method”; procedure, shortened: as §1
[24] = tested on: Fusarium oxysporum f. sp. dianthi; assay: Antifungal activity against Fusarium oxysporum dianthi assessed as mycelial growth at 100 umol/L by […] relative to control; type: functional; procedure, shortened: as §1
[25] = Antifungal activity against Fusarium oxysporum dianthi assessed as mycelial growth at 50 umol/L […] relative to control; type: functional; conditions: Fusarium oxysporum f. sp. dianthi; procedure, shortened: as §1
Alternaria dianthi [26] = assay: Antifungal activity against Alternaria dianthi assessed as mycelial growth at 100 umol/L by filter disk method relative to control; type: functional; conditions: in the assay text read “by incorporation into growth medium” for “by filter disk method”; procedure, shortened: as §1
Aspergillus niger [27] = assay: Antifungal activity against Aspergillus niger assessed as mycelial growth at 200 umol/L by filter disk method relative to control; type: functional; conditions: in the assay text read “by incorporation into growth medium” for “by filter disk method”; procedure, shortened: as §1
Guignardia aesculi [28] = assay: Antifungal activity against Guignardia aesculi assessed as mycelial growth at 15 mg/disk by filter disk method relative to control; type: functional; procedure, shortened: as §2
Guignardia aesculi [29] = assay: Antifungal activity against Guignardia aesculi assessed as mycelial growth at 100 umol/L by filter disk method relative to control; type: functional; conditions: in the assay text read “by incorporation into the growth medium” for “by filter disk method”; procedure, shortened: as §1
Rhizopus stolonifer [30] = assay: Antifungal activity against Rhizopus stolonifer assessed as mycelial growth at 200 umol/L […] relative to control; type: functional; procedure, shortened: as §1
Alternaria dianthi [31] = assay: Antifungal activity against Alternaria dianthi assessed as mycelial growth at 200 umol/L by filter disk method relative to control; type: functional; conditions: in the assay text read “by incorporation into growth medium” for “by filter disk method”; procedure, shortened: as §1
Penicillium expansum [32] = assay: Antifungal activity against Penicillium expansum assessed as mycelial growth at 200 umol/L […] relative to control; type: functional; procedure, shortened: as §1
Rhizopus stolonifer [33] = assay: Antifungal activity against Rhizopus stolonifer assessed as mycelial growth at 50 umol/L by […] relative to control; type: functional; procedure, shortened: as §1
Fusarium basilici [34] = assay: Antifungal activity against Fusarium basilici assessed as mycelial growth at 0.15 mg/disk by filter disk method relative to control
Botrytis [35] = assay: Antifungal activity against Botrytis cinerea assessed as mycelial growth at 50 umol/L by filter disk method relative to control; type: functional; conditions: in the assay text read “by incorporation into PDA growth medium” for “by filter disk method”; procedure, shortened: as §1
Guignardia aesculi [36] = assay: Antifungal activity against Guignardia aesculi assessed as mycelial growth at 1.5 mg/disk by filter disk method relative to control; type: functional; procedure, shortened: as §2
[37] = tested on: Fusarium oxysporum f. sp. dianthi; assay: Antifungal activity against Fusarium oxysporum dianthi assessed as mycelial growth at 200 umol/L by […] relative to control; type: functional; procedure, shortened: as §1
Alternaria alternata [38] = assay: Antifungal activity against Alternaria alternata assessed as mycelial growth at 100 umol/L by filter disk method relative to control; type: functional; conditions: in the assay text read “by incorporation into growth medium” for “by filter disk method”; procedure, shortened: as §1
Guignardia aesculi [39] = assay: Antifungal activity against Guignardia aesculi assessed as mycelial growth at 200 umol/L by filter disk method relative to control; type: functional; conditions: in the assay text read “by incorporation into growth medium” for “by filter disk method”; procedure, shortened: as §1
Penicillium expansum [40] = assay: Antifungal activity against Penicillium expansum assessed as mycelial growth at 100 umol/L […] relative to control; type: functional; procedure, shortened: as §1
Trichoderma viride [41] = assay: Antifungal activity against Trichoderma viride assessed as mycelial growth at 100 umol/L by filter disk method relative to control; type: functional; conditions: in the assay text read “by incorporation into growth medium” for “by filter disk method”; procedure, shortened: as §1
Globisporangium ultimum [42] = assay: Antifungal activity against Pythium ultimum assessed as mycelial growth at 1.5 mg/disk by filter disk method relative to control; type: functional; procedure, shortened: as §2

Molecule `CC[C@@H](CO)COc1cc2c(C)cc(=O)oc2cc1O` [PAVIETIN] has an Activity (Fulvia fulva [1]) of 60.8%, an Activity (Globisporangium ultimum [2]) of 88.4% and an Activity (Polyporus [3]) of 93.6%. It also gave an Activity (Globisporangium ultimum [4]) of 78%, an Activity [5] of 76.1% and an Activity (Aspergillus niger [6]) of 73.2%. It also gave an Activity (Botrytis [7]) of 51.4%, an Activity (Alternaria alternata [8]) of 58.5% and an Activity (Guignardia aesculi [9]) of 84.6%. For the same molecule, the Activity (Fusarium basilici [10]) was 59%, the Activity (Guignardia aesculi [11]) was 85.3% and the Activity (Trichoderma viride [12]) was 61.5%. For the same molecule, the Activity [13] was 71.3%, the Activity (Fulvia fulva [14]) was 88.6% and the Activity (Trichoderma viride [15]) was 78.8%. It also gave an Activity (Fusarium basilici [16]) of 76.4%, an Activity (Polyporus [17]) of 86.2% and an Activity (Fulvia fulva [18]) of 78.3%. For the same molecule, the Activity (Alternaria dianthi [19]) was 89.5%, the Activity (Botrytis [20]) was 64.6% and the Activity (Aspergillus niger [21]) was 68.6%. For the same molecule, the Activity (Penicillium expansum [22]) was 68.8%, the Activity (Alternaria alternata [23]) was 86.8% and the Activity [24] was 83.3%. The Activity [25] was 91.8%, the Activity (Alternaria dianthi [26]) was 77% and the Activity (Aspergillus niger [27]) was 50%. For the same molecule, the Activity (Guignardia aesculi [28]) was 33.8%, the Activity (Guignardia aesculi [29]) was 46.5% and the Activity (Rhizopus stolonifer [30]) was 68.1%. It also gave an Activity (Alternaria dianthi [31]) of 64.9%, an Activity (Penicillium expansum [32]) of 29.9% and an Activity (Rhizopus stolonifer [33]) of 82%. The Activity (Fusarium basilici [34]) was 87.8%, the Activity (Botrytis [35]) was 78.8% and the Activity (Guignardia aesculi [36]) was 64%. For the same molecule, the Activity [37] was 66.9%, the Activity (Alternaria alternata [38]) was 80.2% and the Activity (Guignardia aesculi [39]) was 20.7%. For the same molecule, the Activity (Penicillium expansum [40]) was 48.4%, the Activity (Trichoderma viride [41]) was 70.4% and the Activity (Globisporangium ultimum [42]) was 81.6%.
